In data set [1] the test system is Mus musculus. As to the kind of experiment: In vivo induction of ERalpha degradation in tumor of nude mouse xenografted with tamoxifen-resistant human MCF7 cells at 100 mg/kg, po daily for 28 days measured on day 28 post last dose. The data set is classed as functional, organism-based. The method, boiled down:
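Tamoxifen-resistant MCF-7 tumours grown subcutaneously in mice, with estradiol supplied from subcutaneous 0.72 mg estradiol pellets.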
A general note: A xenograft is tissue or cells of one species grown in another, often human tumour cells in immunodeficient mice.

Data set [2] has as its target T1, Glucocorticoid receptor (Homo sapiens) (UniProt P04150).
T1 sequence (whole entry): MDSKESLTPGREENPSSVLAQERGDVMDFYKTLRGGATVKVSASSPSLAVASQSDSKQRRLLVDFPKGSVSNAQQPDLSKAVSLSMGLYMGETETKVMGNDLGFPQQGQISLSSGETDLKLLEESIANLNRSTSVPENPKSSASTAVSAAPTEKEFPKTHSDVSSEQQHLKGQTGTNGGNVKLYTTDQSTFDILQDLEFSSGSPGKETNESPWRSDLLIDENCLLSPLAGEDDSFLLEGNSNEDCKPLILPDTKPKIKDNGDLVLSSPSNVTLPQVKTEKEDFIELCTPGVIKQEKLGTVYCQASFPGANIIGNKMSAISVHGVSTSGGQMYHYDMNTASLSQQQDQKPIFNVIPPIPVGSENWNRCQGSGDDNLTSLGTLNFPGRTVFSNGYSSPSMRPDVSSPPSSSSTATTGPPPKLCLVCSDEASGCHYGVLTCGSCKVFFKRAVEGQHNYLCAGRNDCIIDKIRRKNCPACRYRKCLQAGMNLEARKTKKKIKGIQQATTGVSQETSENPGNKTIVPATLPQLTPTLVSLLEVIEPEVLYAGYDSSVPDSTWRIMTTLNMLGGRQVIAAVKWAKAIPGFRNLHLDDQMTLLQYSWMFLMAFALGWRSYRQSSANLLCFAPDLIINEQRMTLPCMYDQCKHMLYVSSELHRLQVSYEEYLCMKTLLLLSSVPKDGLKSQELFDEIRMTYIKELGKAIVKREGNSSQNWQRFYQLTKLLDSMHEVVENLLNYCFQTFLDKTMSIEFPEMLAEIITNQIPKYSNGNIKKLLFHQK
Description: Antagonist activity at GR (unknown origin) by transcriptional reporter assay. A general note: In a reporter assay the amount or activity of a reporter protein is the signal.

The target in data set [3] is T2, Mineralocorticoid receptor (Homo sapiens) (UniProt P08235).
T2 sequence (whole entry): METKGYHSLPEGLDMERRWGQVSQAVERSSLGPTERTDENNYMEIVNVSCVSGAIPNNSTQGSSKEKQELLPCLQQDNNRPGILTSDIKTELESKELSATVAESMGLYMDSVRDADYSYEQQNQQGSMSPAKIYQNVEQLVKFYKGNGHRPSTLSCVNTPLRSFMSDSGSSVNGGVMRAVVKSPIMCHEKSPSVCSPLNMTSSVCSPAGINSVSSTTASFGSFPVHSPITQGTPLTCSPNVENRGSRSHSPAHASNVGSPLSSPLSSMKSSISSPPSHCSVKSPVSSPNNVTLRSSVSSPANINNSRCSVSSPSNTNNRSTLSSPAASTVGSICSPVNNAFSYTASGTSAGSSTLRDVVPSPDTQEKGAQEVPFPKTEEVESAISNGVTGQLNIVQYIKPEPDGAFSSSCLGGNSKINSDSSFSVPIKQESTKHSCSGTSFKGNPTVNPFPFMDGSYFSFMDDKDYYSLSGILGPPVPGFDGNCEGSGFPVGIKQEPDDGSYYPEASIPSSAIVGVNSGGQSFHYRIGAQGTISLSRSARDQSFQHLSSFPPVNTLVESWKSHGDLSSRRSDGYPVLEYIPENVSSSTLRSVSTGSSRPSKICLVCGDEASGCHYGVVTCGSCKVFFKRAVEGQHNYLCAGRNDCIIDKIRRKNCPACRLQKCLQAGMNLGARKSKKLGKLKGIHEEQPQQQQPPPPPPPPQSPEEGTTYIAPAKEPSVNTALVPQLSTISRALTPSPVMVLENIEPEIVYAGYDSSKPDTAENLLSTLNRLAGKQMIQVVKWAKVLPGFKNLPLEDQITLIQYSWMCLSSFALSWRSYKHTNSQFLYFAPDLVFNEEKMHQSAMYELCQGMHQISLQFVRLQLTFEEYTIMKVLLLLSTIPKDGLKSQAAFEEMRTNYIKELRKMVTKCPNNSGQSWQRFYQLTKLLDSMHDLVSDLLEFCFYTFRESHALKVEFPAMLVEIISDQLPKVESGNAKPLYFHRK
Description: Agonist activity at MR (unknown origin) by transcriptional reporter assay.

Data set [4] addresses Cytochrome P450 2C9 (Homo sapiens, UniProt P11712). Description: Inhibition of CYP2C9 (unknown origin). The data set is classed as ADME.
Data set [5] can be described thus: Genotoxicity in Salmonella typhimurium TA98 by Ames test. The class given is toxicity. The settings on record: salmonella enterica subsp. enterica serovar […].
The target in data set [6] is T1, Glucocorticoid receptor (Homo sapiens). As to the kind of experiment: Agonist activity at GR (unknown origin) by transcriptional reporter assay.
For data set [7], the target named is T3, Cytochrome P450 2C8 (Homo sapiens, UniProt P10632).
T3 sequence (P10632 whole entry): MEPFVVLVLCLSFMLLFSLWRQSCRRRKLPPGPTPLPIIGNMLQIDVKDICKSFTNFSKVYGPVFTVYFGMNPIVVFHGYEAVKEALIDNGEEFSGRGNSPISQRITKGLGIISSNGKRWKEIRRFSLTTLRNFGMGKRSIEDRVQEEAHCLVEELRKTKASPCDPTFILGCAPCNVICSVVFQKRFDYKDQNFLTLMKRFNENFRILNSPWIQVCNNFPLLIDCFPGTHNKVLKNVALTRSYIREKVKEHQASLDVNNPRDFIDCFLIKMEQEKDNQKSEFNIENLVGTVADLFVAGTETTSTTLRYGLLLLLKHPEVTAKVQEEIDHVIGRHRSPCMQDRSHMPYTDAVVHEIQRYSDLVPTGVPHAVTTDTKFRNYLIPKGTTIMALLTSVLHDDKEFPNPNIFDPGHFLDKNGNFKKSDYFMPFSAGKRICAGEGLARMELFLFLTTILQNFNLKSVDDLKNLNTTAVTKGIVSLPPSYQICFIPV
As to the kind of experiment: Inhibition of CYP2C8 (unknown origin). The class given is ADME.

A short description of data set [8]: Unbound Cmax in nude mouse xenografted with tamoxifen-resistant human MCF7 cells at 100 mg/kg, po daily for 28 days measured on day 28 post last dose. The class given is ADME, organism-based. The settings on record: in vivo, 672 h. The method, boiled down: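 Tamoxifen-resistant MCF-7 xenograft mice carrying subcutaneous 0.72 mg estradiol pellets. Plasma pharmacokinetics sampled on day 28 of the study, at take-down.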

Molecules are shown by their SMILES. Active and inactive are the calls of the source. No cut-off for these calls is given here.

As a reminder, the IC50 is the point on the concentration scale where inhibition reaches its midpoint. Lower therefore signals greater potency in that assay.

Cytochrome P450 2C9, sequence (P11712 whole entry): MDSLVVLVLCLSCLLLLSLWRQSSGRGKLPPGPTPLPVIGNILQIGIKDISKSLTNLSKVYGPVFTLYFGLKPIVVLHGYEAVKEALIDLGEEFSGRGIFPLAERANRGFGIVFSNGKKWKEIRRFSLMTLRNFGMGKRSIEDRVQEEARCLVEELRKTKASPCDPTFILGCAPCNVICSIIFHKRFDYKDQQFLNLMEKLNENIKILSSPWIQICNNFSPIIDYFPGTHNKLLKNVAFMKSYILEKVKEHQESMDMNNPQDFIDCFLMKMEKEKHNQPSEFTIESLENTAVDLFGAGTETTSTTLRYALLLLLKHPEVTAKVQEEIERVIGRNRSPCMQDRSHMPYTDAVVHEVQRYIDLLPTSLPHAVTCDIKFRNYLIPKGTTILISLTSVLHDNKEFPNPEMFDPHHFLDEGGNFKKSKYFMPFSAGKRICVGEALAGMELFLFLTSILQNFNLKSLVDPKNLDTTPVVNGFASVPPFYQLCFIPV

For `CC1=C(c2cccc(O)c2)[C@H](c2ccc(OCCN3CC(CF)C3)cc2)Oc2ccc(O)cc21`, in data set [1], the outcome was Active. Also, in data set [2], the inhibition result is “inactive”. The outcome in data set [3] and in data set [6] was inactive. Further, the IC50 in data set [4] came out at 3.2 µM; in data set [7] it was 3 µM. Besides, the Activity result in data set [5] is “Non-Toxic”. Moreover, the fCmax in data set [8] was 0.018 µg/mL.

For the origin of these results see ChEMBL document CHEMBL4330143, “Maximizing ER-α Degradation Maximizes Activity in a Tamoxifen-Resistant Breast Cancer Model: Identification of GDC-0927” (ACS Med Chem Lett, 2019).
